Our source for the viability, Activity and Papp values is ChEMBL document CHEMBL3739301, “Design, synthesis and biological evaluation of tricyclic diterpene derivatives as novel neuroprotective agents against ischemic brain injury” (Eur J Med Chem, 2015).

Series [1] in a line: Neuroprotective activity against glutamate-induced neuronal cell death in Sprague-Dawley rat CGN cells assessed as cell viability at 10 uM preincubated for 24 hrs followed by glutamate challenge measured after 24 hrs by MTT assay (reference value: 40.4%). It counts as functional. The note with it: read-out: Activity. A general note: Formazan colour is commonly taken as a measure of viable cells.

The nature of series [2]: Neuroprotective activity against glutamate-induced neuronal cell death in Sprague-Dawley rat CGN cells at 10 uM preincubated for 24 hrs followed by glutamate challenge measured after 24 hrs relative to control. It counts as functional.
Series [3] can be described thus: Neuroprotective activity against nutrient deprivation-induced neuronal cell death in Sprague-Dawley rat CGN cells at 10 uM preincubated for 24 hrs followed by induction of nutrient deprivation measured after 24 hrs relative to control. The class given is functional. The essentials: (§1)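 Primary rat cerebellar granule neurons (8-day-old Sprague-Dawley pups, DIV 6-8) pretreated 24 h with compound (0.1% DMSO final), then deprived of B27 serum substitute for 24 h. MTT viability (0.5 mg/ml, 4 h) read at 570 nm against control = 100%; neuroprotection percentage derived from the basal deprived value; mean ± SD, n = 3.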

Series [4] in a line: Neuroprotective activity against oxygen-glucose deprivation-induced neuronal cell death in Sprague-Dawley rat CGN cells assessed as cell viability at 10 uM preincubated for 24 hrs followed by induction of oxygen-glucose deprivation measured after 24 hrs by MTT assay (reference value: 48.7%). The class given is functional. The note with it: read-out: Activity.
Series [5] is described as follows: Neuroprotective activity against oxygen-glucose deprivation-induced neuronal cell death in Sprague-Dawley rat CGN cells at 10 uM preincubated for 24 hrs followed by induction of oxygen-glucose deprivation measured after 24 hrs relative to control. The class given is functional.
Series [6] in a line: Neuroprotective activity against oxygen-glucose deprivation-induced neuronal cell death in Sprague-Dawley rat CGN cells assessed as cell viability at 1 uM preincubated for 24 hrs followed by induction of oxygen-glucose deprivation measured after 24 hrs by MTT assay (reference value: 48.7%). The note with it: read-out: Activity. The class given is functional.
The nature of series [7]: Cytotoxicity against Sprague-Dawley rat CGN cells at <10 uM after 72 hrs by MTT assay. The class given is cell-based. The essentials: (§2)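 Primary cerebellar granule neurons from 8-day SD rat pups; cytosine arabinoside […] added at 24 h, used at DIV 6–8. Cells exposed to a concentration series for 72 h, 0.1% DMSO final. Viability by MTT (0.5 mg/ml, 4 h, 37 °C); formazan dissolved in DMSO, OD 570 nm. n = 3, mean ± SD.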

Series [8] concerns neuronal. The experiment in a line: Neuroprotective activity against glutamate-induced neuronal cell death in Sprague-Dawley rat CGN cells assessed as increase in cell viability preincubated for 24 hrs followed by glutamate challenge measured after 24 hrs by MTT assay. It counts as functional, cell-based.
Series [9] is described as follows: Permeability of the compound at 25 ug/ml after 18 hrs by PAMPA assay. The class given is ADME. The note with it: read-out: permeability. (In general: PAMPA measures passive passage across an artificial lipid membrane.)
Series [10] can be described thus: Cytotoxicity against Sprague-Dawley rat CGN cells at 50 to 100 uM after 72 hrs by MTT assay. It counts as cell-based. The essentials:
as §2

The subject of series [11] is neuronal. The experiment in a line: Neuroprotective activity against glutamate-induced neuronal cell death in Sprague-Dawley rat CGN cells assessed as increase in SOD level at 10 uM preincubated for 24 hrs followed by glutamate challenge measured after 24 hrs. The class given is functional, cell-based.
Series [12] in a line: Neuroprotective activity in Sprague-Dawley rat CGN cells assessed as upregulation of HO-1 expression after 24 hrs by Western blot analysis. The class given is functional, cell-based. The essentials:
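Primary granule neurons treated with a concentration series for 24 h, lysed in RIPA buffer, protein by BCA. Separated on 15% SDS-PAGE, transferred to PVDF, blocked in 5% BSA. Primary antibody overnight at 4 °C, secondary 30 min at room temperature; chemiluminescent detection. HO-1 quantified by densitometry normalized to β-actin. n = 3, mean ± SD.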
Background: In western blotting, separated proteins are transferred to a membrane and probed.

The subject of series [13] is neuronal. Nature of the series: Neuroprotective activity against glutamate-induced neuronal cell death in Sprague-Dawley rat CGN cells assessed as increase in GSH level at 10 uM preincubated for 24 hrs followed by glutamate challenge measured after 24 hrs. The class given is functional, cell-based. The essentials:
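Granule neurons pretreated 24 h with […] compound, then […] for 24 h. Lysed in buffer containing protease inhibitor cocktail; protein determined by BCA. SOD activity and GSH level measured with commercial kits. n = 3, mean ± SD.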

Series [14] in a line: Neuroprotective activity against nutrient deprivation-induced neuronal cell death in Sprague-Dawley rat CGN cells at […] preincubated for 24 hrs followed by induction of nutrient deprivation measured after 24 hrs relative to control. The class given is functional. The essentials:
as §1

Series [15] is described as follows: Neuroprotective activity against nutrient deprivation-induced neuronal cell death in Sprague-Dawley rat CGN cells assessed as cell viability at […] preincubated for 24 hrs followed by induction of nutrient deprivation measured after 24 hrs by MTT assay (reference value: 44.1%). It counts as functional. The note with it: read-out: Activity. The essentials: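 Cerebellar granule neurons pretreated 24 h with 1 or […] compound (0.1% DMSO), then kept without B27 supplement for 24 h. Viability by MTT (0.5 mg/ml, 4 h, OD 570 nm) against non-deprived control (100%); neuroprotection % from basal value. n = 3, mean ± SD.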

Each structure is given as a SMILES string. The source made the active and inactive calls. The calls are words filed in the database; no cut-off is given here.

As to `COc1cc2c(cc1C(=O)NCC(=O)O)CC[C@H]1C(C)(C)[C@@H](O)CC[C@]21C`, the viability at 10 µM in series [1] is 57.1%. Further, in [2], the Activity is 28%.

Take `CC(=O)c1cc2c(cc1O)[C@@]1(C)CC[C@H](O)C(C)(C)[C@@H]1CC2`: the viability at 10 µM in [1] was found to be 77.1%. In series [2], the Activity came to 61.6%.

For `CNC(=O)c1cc2c(cc1OC)[C@@]1(C)CC[C@H](O)C(C)(C)[C@@H]1CC2`, the viability at 10 µM in series [1] was found to be 77.3%. The Activity in series [2] is 61.9%.

Consider `CCCCCCCC(=O)c1cc2c(cc1OC)[C@@]1(C)CC[C@H](O)C(C)(C)[C@@H]1CC2`, for which the viability at 10 µM in series [1] came out at 40.5%.

Consider `COc1cc2c(cc1C(=O)N1CCCCC1)CC[C@H]1C(C)(C)[C@@H](O)CC[C@]21C`, for which the viability at 10 µM in series [1] came out at 79.1%. In addition, the Activity in series [2] is reported as 64.9%.

Consider `COc1cc2c(cc1C(C)=O)CC[C@H]1C(C)(C)[C@@H](OC(=O)C(F)(F)F)CC[C@]21C`, for which the Activity in series [3] is 5%; in series [5], 23%; in series [2], 68.1%; in series [7], “Non-toxic”; in the series with neuronal [8] it was “Dose-dependent effect”. For the same compound, the viability at 10 µM was 60.5% in [4] and 81% in [1]. The viability at 1 µM in series [6] came to 48.2%. For the same compound, the Papp at 18 h, 25 ug/ml in series [9] was 7.31 ×10⁻⁶ cm/s.

Consider `COc1cc2c(cc1C(C)=O)CC[C@H]1C(C)(C)C(=O)CC[C@]21C`, for which the viability at 10 µM in [1] is 69.7%. In series [2], this compound came in with an Activity of 49.2%.

Consider `COc1cc2c(cc1C(=O)C(C)C)CC[C@H]1C(C)(C)[C@@H](O)CC[C@]21C`, for which, in series [1], the viability at 10 µM is 38.8%.

Regarding `CCC(=O)c1cc2c(cc1OC)[C@@]1(C)CC[C@H](O)C(C)(C)[C@@H]1CC2`, the viability at 10 µM in series [1] was 63.2%. In addition, the Activity in series [2] was found to be 38.3%.

Regarding `C#CCNC(=O)c1cc2c(cc1OC)[C@@]1(C)CC[C@H](O)C(C)(C)[C@@H]1CC2`, the Activity is 17% in [3]; “Toxic” in [10]; 37.2% in series [5]; 69.3% in series [2]; “Non-toxic” in series [7]; “Dose-dependent effect” with neuronal [8]. For the same compound, the viability at 10 µM in series [4] worked out at 67.8%; in [1], 81.7%. In addition, the viability at 1 µM in series [6] worked out at 59.7%.

For `COc1cc2c(cc1C(=O)N(C)C)CC[C@H]1C(C)(C)[C@@H](O)CC[C@]21C`, the viability at 10 µM in [1] was 70.7%. In [2], the Activity was determined as 50.8%.

`COCCC(=O)c1cc2c(cc1OC)[C@@]1(C)CC[C@H](O)C(C)(C)[C@@H]1CC2`: the viability at 10 µM in series [1] was 71.5%. Besides, the Activity in [2] was 52.2%.

Take `COc1cc2c(cc1C(=O)O)CC[C@H]1C(C)(C)[C@@H](O)CC[C@]21C`: the viability at 10 µM in series [1] is 54%. The same compound returned an Activity in series [2] of 22.8%.

For the compound `COC(=O)c1cc2c(cc1OC)[C@@]1(C)CC[C@H](O)C(C)(C)[C@@H]1CC2`, the Activity in series [3] is 13.6%; in series [5], 38.4%; in series [2], 53.7%; in series [7] it was “Non-toxic”; in the series on neuronal [8], “Dose-dependent effect”. Further, the viability at 10 µM in series [4] stood at 68.4%; in series [1], 72.4%. Further, the viability at 1 µM in [6] was 43.9%.

As for `COc1cc2c(cc1C(C)=O)CC[C@H]1C(C)(C)[C@@H](O)CC[C@]21C`, the outcome with neuronal [11] and in the series on neuronal [13] was Active. The Activity in series [3] is 19.5%; in series [12] it was “Dose-dependent effect”; in [10], “Toxic”; in series [5], 50.3%; in [2], 75.2%; in series [7], “Non-toxic”. In the series on neuronal [8], the Activity entry is “Dose-dependent effect”. The viability at 10 µM was found to be 74.5% in [4] and 85.2% in series [1]. In addition, the viability at 1 µM in series [6] turned out to be 51.1%.

Take `CCNC(=O)c1cc2c(cc1OC)[C@@]1(C)CC[C@H](O)C(C)(C)[C@@H]1CC2`: the viability at 10 µM in series [1] turned out to be 78.2%. The compound further came in with an Activity in series [2] of 63.4%.

`CCOC(=O)c1cc2c(cc1OC)[C@@]1(C)CC[C@H](O)C(C)(C)[C@@H]1CC2`: in series [1], the viability at 10 µM turned out to be 73.1%. This compound also returned an Activity in series [2] of 54.9%.

In series [14], `CC(=O)N[C@@H](CS)C(=O)O` [ACETYLCYSTEINE] yielded an Activity of 17.2%. Besides, the viability in series [15] is 53.7%.

Take `COc1cc2c(cc1CO)CC[C@H]1C(C)(C)[C@@H](O)CC[C@]21C`: the viability at 10 µM in [1] is 64.4%. The Activity in series [2] turned out to be 40.3%.

On to `COc1cc2c(cc1C(C)=O)CC[C@H]1C(C)(C)[C@@H](OC(C)=O)CC[C@]21C`, for which the Activity in [3] was 6%; in [10], “Toxic”; in series [5], 22%; in series [2] it was 67.1%; in series [7], “Non-toxic”; in the series with neuronal [8], “Dose-dependent effect”. Also, the viability at 10 µM is 60% in series [4] and 80.4% in [1]. In addition, the viability at 1 µM in series [6] was 50%.

Consider `CCCCOC(=O)c1cc2c(cc1OC)[C@@]1(C)CC[C@H](O)C(C)(C)[C@@H]1CC2`, for which, in series [1], the viability at 10 µM was found to be 71%. The compound further came in with an Activity in series [2] of 51.3%.
